Key:
rat = details: translational rat model; increased nephrotoxic effect; cited from earlier work
male Sprague-Dawley rats [1] = experiment: Iohexol-measured GFR; format: in vivo, Sprague-Dawley rat; details: Baseline (day 0, before vancomycin); dose-matched bolus group versus humanized infusion group as referent; marginal difference, mixed effects model
male Sprague-Dawley rats [2] = experiment: Urinary clusterin, kidney injury biomarker, 24-hour urine; format: in vivo, Sprague-Dawley rat; details: dose-matched bolus versus humanized infusion as referent
Method in brief: (§1)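 Male Sprague-Dawley rats were housed in metabolic cages, with 24-h urine collected from baseline (day 0) through day 2. On day 1 the glycopeptide was given IV either as 30.8 mg in 6.0 mL saline by variable-rate infusion over 24 hours (n=11), or as 15.4 mg boluses over 2 minutes every 12 hours ×2 plus volume-matching saline infusion (n=8). Analysis: mixed-effects model, day 0 referent, Bonferroni-corrected group-by-day tests.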

male Sprague-Dawley rats [3] = experiment: Urinary osteopontin; format: in vivo, Sprague-Dawley rat; details: dose-matched bolus versus humanized infusion as referent
Method in brief: as §1

male Sprague-Dawley rats [4] = experiment: Urinary KIM-1, kidney injury biomarker, 24-hour urine; format: in vivo, Sprague-Dawley rat; details: dose-matched bolus versus humanized infusion as referent
Method in brief: as §1

SMILES | increase of urinary KIM-1 when added to vancomycin, compared to vancomycin (rat) | GFR difference, mean (95% CI) (male Sprague-Dawley rats [1]) | Urinary clusterin difference, mean (95% CI) (male Sprague-Dawley rats [2]; Day 1) | Urinary clusterin difference, mean (95% CI) (male Sprague-Dawley rats [2]; Day 2) | Urinary OPN difference, mean (95% CI) (male Sprague-Dawley rats [3]; Day 1) | Urinary OPN difference, mean (95% CI) (male Sprague-Dawley rats [3]; Day 2) | KIM-1 difference, mean (95% CI) (male Sprague-Dawley rats [4]; Day 1) | KIM-1 difference, mean (95% CI) (male Sprague-Dawley rats [4]; Day 2)
Cc1onc(-c2c(F)cccc2Cl)c1C(=O)N[C@@H]1C(=O)N2[C@@H]1SC(C)(C)[C@@H]2C(=O)O [flucloxacillin] | 58 to 140 ng/24 hours |  |  |  |  |  |  | 
CN[C@H](CC(C)C)C(=O)N[C@H]1C(=O)N[C@@H](CC(N)=O)C(=O)N[C@H]2C(=O)N[C@H]3C(=O)N[C@H](C(=O)N[C@H](C(=O)O)c4cc(O)cc(O)c4-c4cc3ccc4O)[C@H](O)c3ccc(c(Cl)c3)Oc3cc2cc(c3O[C@@H]2O[C@H](CO)[C@@H](O)[C@H](O)[C@H]2O[C@H]2C[C@](C)(N)[C@H](O)[C@H](C)O2)Oc2ccc(cc2Cl)[C@H]1O [vancomycin] |  | 0.05 mL/min/100 g body weight | 1932 ng | -3103 ng | -1.76 ng | 0.52 ng | 9.80 ng | -2.27 ng
